Measured values: publication PMC7658073 (Clinical Pharmacokinetics, 2020)

Key:
[1] = Phase I DDI study with rifampicin; assay type: in vivo, human
How it was run: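 Non-randomized, non-blinded, fixed-sequence study in healthy men. Test compound 10 mg single oral dose, fed, alone and then with rifampicin 600 mg QD orally for 9 days (pre- and co-treatment).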

[2] = Phase I DDI study with aspirin; assay type: in vivo, human; conditions: with aspirin 500 mg vs vericiguat 15 mg SD alone, fasting
[3] = Phase I DDI study with sildenafil; assay type: in vivo, human
OATP1B3 = target: T1, OATP1B3 (Homo sapiens, UniProt Q9NPD5); assay: Substrate properties towards OATP1B3; assay type: in vitro ADME
T1 sequence (Q9NPD5 1-702): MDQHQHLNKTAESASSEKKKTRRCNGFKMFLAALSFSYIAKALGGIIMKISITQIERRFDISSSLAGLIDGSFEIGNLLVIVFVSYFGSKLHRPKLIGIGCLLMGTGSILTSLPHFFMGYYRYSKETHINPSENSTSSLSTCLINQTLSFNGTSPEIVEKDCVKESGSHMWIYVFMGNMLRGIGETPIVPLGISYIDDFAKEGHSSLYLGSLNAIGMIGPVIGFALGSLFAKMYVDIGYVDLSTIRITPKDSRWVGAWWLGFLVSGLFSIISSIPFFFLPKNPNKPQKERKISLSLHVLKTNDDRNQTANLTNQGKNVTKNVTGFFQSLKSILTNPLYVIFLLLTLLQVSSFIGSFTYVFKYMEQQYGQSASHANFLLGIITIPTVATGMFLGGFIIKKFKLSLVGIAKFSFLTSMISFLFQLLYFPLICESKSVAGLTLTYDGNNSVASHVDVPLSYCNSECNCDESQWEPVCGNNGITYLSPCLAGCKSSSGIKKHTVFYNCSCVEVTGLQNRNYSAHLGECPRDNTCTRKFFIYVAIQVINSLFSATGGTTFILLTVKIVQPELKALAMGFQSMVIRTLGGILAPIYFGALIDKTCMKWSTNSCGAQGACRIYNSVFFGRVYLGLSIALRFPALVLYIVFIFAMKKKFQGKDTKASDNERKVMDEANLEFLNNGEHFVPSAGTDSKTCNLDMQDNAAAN

[4] = target: T2, organic cation transporter 1 (Homo sapiens, UniProt O15245); assay: Inhibitory potency towards OCT1; assay type: in vitro ADME
T2 sequence (O15245 1-554): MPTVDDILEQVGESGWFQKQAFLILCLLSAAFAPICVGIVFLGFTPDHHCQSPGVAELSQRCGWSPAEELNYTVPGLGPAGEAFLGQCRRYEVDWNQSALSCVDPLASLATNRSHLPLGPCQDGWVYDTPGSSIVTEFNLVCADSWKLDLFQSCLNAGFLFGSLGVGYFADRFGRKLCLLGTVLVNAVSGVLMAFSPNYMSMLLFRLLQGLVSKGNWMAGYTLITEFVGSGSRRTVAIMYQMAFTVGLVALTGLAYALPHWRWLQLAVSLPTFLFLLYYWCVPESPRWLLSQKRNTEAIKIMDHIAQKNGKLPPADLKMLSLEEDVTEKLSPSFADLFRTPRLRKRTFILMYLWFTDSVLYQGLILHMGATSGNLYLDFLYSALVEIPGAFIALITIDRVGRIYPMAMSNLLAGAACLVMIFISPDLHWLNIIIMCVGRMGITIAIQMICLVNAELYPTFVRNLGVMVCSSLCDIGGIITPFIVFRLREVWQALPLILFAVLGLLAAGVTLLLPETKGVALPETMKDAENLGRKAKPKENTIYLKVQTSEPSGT

OAT1 = target: T3, OAT1 (Homo sapiens, UniProt Q4U2R8); assay: Inhibitory potency towards OAT1; assay type: in vitro ADME
T3 sequence (Q4U2R8 1-563): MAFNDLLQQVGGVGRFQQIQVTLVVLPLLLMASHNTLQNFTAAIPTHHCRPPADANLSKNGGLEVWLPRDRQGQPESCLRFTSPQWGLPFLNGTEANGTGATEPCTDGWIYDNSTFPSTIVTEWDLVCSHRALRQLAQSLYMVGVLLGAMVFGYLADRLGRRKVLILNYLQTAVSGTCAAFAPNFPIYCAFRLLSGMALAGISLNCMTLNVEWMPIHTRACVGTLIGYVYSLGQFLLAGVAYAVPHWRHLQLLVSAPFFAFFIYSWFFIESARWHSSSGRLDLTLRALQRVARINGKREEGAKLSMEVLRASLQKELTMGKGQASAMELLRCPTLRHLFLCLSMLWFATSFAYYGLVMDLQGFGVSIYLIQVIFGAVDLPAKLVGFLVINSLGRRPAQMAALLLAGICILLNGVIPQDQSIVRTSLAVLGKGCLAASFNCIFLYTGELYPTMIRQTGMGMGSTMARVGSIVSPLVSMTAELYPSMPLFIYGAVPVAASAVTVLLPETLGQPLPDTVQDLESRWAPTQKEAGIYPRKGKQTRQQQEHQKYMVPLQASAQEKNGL

UGT1A9 = target: T4, UGT1A9 (Homo sapiens, UniProt O60656); assay: Inhibitory potency towards UGT isoforms: UGT1A9; assay type: in vitro ADME
T4 sequence (O60656 26-530): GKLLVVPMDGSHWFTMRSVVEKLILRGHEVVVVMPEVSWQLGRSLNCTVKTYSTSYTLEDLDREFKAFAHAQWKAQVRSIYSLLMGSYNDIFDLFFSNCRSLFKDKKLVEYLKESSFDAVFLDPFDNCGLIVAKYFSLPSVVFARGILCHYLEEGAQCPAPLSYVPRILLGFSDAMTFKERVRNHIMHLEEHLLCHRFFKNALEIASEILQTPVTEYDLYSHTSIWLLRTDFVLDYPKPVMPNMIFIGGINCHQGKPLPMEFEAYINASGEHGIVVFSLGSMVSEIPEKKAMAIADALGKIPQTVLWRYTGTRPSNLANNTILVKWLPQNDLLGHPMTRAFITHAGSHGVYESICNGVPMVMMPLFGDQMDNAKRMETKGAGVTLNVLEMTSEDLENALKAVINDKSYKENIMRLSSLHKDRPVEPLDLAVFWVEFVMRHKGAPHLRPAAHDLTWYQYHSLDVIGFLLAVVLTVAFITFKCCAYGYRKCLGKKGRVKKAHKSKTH

CYP3A4 = assay: CYP induction in cultured human hepatocytes: CYP3A4; assay type: in vitro ADME; conditions: one of the three donors
[5] = multiple oral doses vericiguat 2.5 mg 2 h prior to sacubitril/valsartan; cited from earlier work
[6] = tested on: major cytochrome P450 (CYP) isoforms; conditions: human liver microsomes; cited from earlier work
[7] = with rifampicin 600 mg QD vs vericiguat 10 mg SD alone, fed
[8] = with sildenafil 100 mg vs without, vericiguat 10 mg QD, fed

Decrease in Cmax of vericiguat ([1]; pre- and co-treatment with rifampicin): 9%
Decrease in AUC of vericiguat ([1]; pre- and co-treatment with rifampicin 600 mg once daily): 29%
AUC of vericiguat, point estimate of treatment ratio [1, 7]: 0.713
Cmax of vericiguat, point estimate of treatment ratio [1, 7]: 0.914
AUC of vericiguat, point estimate of treatment ratio [2]: 0.949
Cmax of vericiguat, point estimate of treatment ratio [2]: 0.933
Decrease in vericiguat exposure (differences in PK parameters) ([3]; co-administration with sildenafil 50 mg): less than 9%
AUC0–24,md of vericiguat, point estimate of treatment ratio [3, 8]: 0.993
Cmax,md of vericiguat, point estimate of treatment ratio [3, 8]: 0.970
Substrate of OATP1B3 (OATP1B3): not a substrate
IC50 [4]: > 50 µM
IC50 (OAT1): > 5 µM
IC50 (UGT1A9): 10.6 µM
Ki (UGT1A9): 6.6 µM
CYP3A4 mRNA induction relative to rifampicin [positive control] response (CYP3A4; highest tested concentration): 4%
Increase in CYP3A4 messenger RNA (CYP3A4; highest tested concentration 10,000 μg/L (23.5 µM)): 2.7 fold
SMILES: COC(=O)Nc1c(N)nc(-c2nn(Cc3ccccc3F)c3ncc(F)cc23)nc1N [Vericiguat]
Effect on seated blood pressure [5]: no additional effect
Inhibitory effects on major cytochrome P450 (CYP) isoforms [6]: no inhibitory effects
